Columns and labels:
[1] = target: Insulin-like growth factor 1 receptor (Homo sapiens) (UniProt P08069); assay: Inhibition of IGF-1R (unknown origin) assessed as residual enzyme activity at 10 uM
[2] = target: Mitogen-activated protein kinase 8 (Homo sapiens) (UniProt P45983); assay: Inhibition of JNK1 (unknown origin) assessed as residual enzyme activity at 10 uM
[3] = target: MAP kinase-activated protein kinase 2 (Homo sapiens) (UniProt P49137); assay: Inhibition of MAPKAP-K2 (unknown origin) assessed as residual enzyme activity at 10 uM
[4] = target: Serine/threonine-protein kinase pim-1 (Homo sapiens) (UniProt P11309); assay: Inhibition of PIM1 (unknown origin) assessed as residual enzyme activity at 10 uM
[5] = target: Glycogen synthase kinase-3 beta (Homo sapiens) (UniProt P49841); assay: Inhibition of GSK3b (unknown origin) assessed as residual enzyme activity at 10 uM
[6] = target: T1, Mitogen-activated protein kinase 15 (Homo sapiens) (UniProt Q8TD08); assay: Inhibition of ERK8 (unknown origin) assessed as residual enzyme activity at 10 uM
T1 sequence (whole entry): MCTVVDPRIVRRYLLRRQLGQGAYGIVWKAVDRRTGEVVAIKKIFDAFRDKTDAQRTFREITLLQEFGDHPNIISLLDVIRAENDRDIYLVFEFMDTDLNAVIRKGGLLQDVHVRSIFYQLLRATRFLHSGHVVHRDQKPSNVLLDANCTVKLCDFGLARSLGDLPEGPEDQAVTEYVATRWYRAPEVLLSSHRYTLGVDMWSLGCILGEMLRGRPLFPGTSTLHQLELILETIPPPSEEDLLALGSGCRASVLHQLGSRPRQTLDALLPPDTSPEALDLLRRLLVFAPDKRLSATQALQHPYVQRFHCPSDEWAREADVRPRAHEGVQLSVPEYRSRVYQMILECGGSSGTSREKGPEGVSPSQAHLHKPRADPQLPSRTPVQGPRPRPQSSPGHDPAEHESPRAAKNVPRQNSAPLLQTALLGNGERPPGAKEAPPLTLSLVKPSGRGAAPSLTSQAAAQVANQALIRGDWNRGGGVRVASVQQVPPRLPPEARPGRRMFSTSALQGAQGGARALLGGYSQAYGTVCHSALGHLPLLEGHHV

[7] = tested on: MRC5; assay: Cytotoxicity against human MRC5 cells assessed as growth inhibition after 72 hrs; format: cell-based; conditions: MRC5, 72 h
Outline: (§1)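 Resazurin viability assay: 2 × 10³ cells/well (MRC5 in MEM + 10% FBS; bloodstream-form T. b. brucei in appropriate medium), compounds 50 μM to 0.5 nM, 37 °C, 5% CO₂ for 69 h, then resazurin 50 μM final for further 4 h; fluorescence read. Concentration giving 50% growth inhibition over 72 h; average of two or more experiments.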

[8] = target: CDK2/Cyclin A2 (Homo sapiens, UniProt P24941); assay: Inhibition of human CDK2/cyclin A using Biotin-C6-PKTPKKAKKL substrate; format: protein-complex assay
[9] = target: Maternal embryonic leucine zipper kinase (Homo sapiens) (UniProt Q14680); assay: Inhibition of MELK (unknown origin) assessed as residual enzyme activity at 10 uM
[10] = target: Serine/threonine-protein kinase pim-3 (Homo sapiens) (UniProt Q86V86); assay: Inhibition of PIM3 (unknown origin) assessed as residual enzyme activity at 10 uM
[11] = Inhibition of Trypanosoma brucei GSK3 using biotinylated GSP2 substrate by flashplate assay
Outline: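 Radiometric Flashplate assay: 2.5 nM TbGSK3 short, 1 μM biotinylated GSP2, 1 μM ATP plus [γ-33P]-ATP. 10-point titration 30 μM to 0.3 nM final, 1% DMSO. IC50 averaged over two or more experiments; standard GW8510 used for reproducibility (MSR).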

[12] = target: Mitogen-activated protein kinase 9 (Homo sapiens) (UniProt P45984); assay: Inhibition of JNK2 (unknown origin) assessed as residual enzyme activity at 10 uM
[13] = target: Homeodomain-interacting protein kinase 2 (Homo sapiens) (UniProt Q9H2X6); assay: Inhibition of HIPK2 (unknown origin) assessed as residual enzyme activity at 10 uM
[14] = tested on: Trypanosoma brucei brucei; assay: Trypanocidal activity against bloodstream stage of Trypanosoma brucei brucei assessed as inhibition of proliferation after 72 hrs; format: functional, organism-based; outline: as §1
[15] = target: Cyclin-dependent kinase 2 (Homo sapiens) (UniProt P24941); assay: Inhibition of CDK2 (unknown origin) assessed as residual enzyme activity at 10 uM
[16] = target: Dual specificity tyrosine-phosphorylation-regulated kinase 1A (Homo sapiens) (UniProt Q13627); assay: Inhibition of DYRK1A (unknown origin) assessed as residual enzyme activity at 10 uM
[17] = target: Mitogen-activated protein kinase 1 (Homo sapiens) (UniProt P28482); assay: Inhibition of ERK2 (unknown origin) assessed as residual enzyme activity at 10 uM
[18] = target: Glycogen synthase kinase-3 (Homo sapiens, UniProt P49840+P49841); assay: Inhibition of human GSK3 using biotinylated GSP2 substrate by flashplate assay; format: protein assay
[19] = target: T2, Dual specificity tyrosine-phosphorylation-regulated kinase 3 (Homo sapiens) (UniProt O43781); assay: Inhibition of DYRK3 (unknown origin) assessed as residual enzyme activity at 10 uM
T2 sequence (whole entry): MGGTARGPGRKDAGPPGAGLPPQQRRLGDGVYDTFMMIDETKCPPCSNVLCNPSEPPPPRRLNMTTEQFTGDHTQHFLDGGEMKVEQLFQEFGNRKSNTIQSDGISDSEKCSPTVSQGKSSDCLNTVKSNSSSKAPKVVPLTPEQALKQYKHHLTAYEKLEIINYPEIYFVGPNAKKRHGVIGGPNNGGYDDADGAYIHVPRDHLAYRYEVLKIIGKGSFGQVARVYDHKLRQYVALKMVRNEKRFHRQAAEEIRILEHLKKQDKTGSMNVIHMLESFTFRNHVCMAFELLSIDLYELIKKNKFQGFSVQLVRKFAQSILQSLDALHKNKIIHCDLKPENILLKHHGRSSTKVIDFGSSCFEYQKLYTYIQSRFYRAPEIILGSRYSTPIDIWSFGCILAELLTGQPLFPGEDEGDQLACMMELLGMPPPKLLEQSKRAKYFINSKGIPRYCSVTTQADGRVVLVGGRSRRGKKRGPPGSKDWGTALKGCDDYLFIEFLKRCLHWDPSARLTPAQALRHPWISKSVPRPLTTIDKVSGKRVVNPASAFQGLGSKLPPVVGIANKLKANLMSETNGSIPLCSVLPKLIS

[20] = target: T3, Dual specificity tyrosine-phosphorylation-regulated kinase 2 (Homo sapiens) (UniProt Q92630); assay: Inhibition of DYRK2 (unknown origin) assessed as residual enzyme activity at 10 uM
T3 sequence (whole entry): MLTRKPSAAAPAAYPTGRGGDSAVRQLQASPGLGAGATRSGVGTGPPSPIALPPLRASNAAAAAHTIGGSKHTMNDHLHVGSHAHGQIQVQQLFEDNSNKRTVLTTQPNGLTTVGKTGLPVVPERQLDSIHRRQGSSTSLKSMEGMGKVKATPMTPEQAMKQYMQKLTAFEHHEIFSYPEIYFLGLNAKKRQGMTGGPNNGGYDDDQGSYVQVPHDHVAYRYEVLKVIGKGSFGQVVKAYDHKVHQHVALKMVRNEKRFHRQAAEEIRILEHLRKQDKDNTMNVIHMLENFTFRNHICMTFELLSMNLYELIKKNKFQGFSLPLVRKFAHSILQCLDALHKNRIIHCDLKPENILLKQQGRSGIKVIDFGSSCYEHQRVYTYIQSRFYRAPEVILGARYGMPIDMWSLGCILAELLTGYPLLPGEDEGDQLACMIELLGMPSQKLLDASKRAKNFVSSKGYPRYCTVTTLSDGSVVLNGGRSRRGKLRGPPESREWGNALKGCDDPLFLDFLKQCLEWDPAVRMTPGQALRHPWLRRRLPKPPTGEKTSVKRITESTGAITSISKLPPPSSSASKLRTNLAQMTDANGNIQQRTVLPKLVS

[21] = target: Dual specificity mitogen-activated protein kinase kinase 1 (Homo sapiens) (UniProt Q02750); assay: Inhibition of MKK1 (unknown origin) assessed as residual enzyme activity at 10 uM
[22] = Selectivity ratio, ratio of IC50 for human CDK2/cyclin A to IC50 for Trypanosoma brucei GSK3
[23] = Selectivity ratio, ratio of IC50 for human GSK3 to IC50 Trypanosoma brucei GSK3
[24] = target: Misshapen-like kinase 1 (Homo sapiens) (UniProt Q8N4C8); assay: Inhibition of MINK1 (unknown origin) assessed as residual enzyme activity at 10 uM

Dual specificity mitogen-activated protein kinase kinase 1 (Homo sapiens), sequence (Q02750 whole entry): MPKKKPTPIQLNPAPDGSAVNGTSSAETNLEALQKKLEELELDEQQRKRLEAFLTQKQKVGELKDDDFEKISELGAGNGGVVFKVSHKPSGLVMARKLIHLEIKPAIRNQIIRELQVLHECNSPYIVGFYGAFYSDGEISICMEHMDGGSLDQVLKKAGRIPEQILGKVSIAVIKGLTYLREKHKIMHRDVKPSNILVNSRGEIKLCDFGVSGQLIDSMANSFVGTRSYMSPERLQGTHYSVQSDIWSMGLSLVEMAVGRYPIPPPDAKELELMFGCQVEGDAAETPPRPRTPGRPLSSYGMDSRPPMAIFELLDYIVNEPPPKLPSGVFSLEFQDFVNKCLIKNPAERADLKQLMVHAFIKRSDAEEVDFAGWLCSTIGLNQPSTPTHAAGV
Mitogen-activated protein kinase 8 (Homo sapiens), sequence (P45983 whole entry): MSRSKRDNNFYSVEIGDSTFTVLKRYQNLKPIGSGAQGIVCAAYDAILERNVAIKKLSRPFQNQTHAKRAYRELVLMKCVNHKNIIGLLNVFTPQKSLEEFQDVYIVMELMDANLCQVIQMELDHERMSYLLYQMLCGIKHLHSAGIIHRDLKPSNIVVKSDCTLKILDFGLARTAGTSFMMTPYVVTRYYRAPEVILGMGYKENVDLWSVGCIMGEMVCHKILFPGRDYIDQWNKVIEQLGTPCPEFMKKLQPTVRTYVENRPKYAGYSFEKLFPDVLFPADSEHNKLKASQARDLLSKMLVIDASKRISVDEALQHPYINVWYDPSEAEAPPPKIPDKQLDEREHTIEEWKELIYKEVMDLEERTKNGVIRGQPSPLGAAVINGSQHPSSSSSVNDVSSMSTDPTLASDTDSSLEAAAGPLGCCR
MAP kinase-activated protein kinase 2 (Homo sapiens), sequence (P49137 whole entry, looked up): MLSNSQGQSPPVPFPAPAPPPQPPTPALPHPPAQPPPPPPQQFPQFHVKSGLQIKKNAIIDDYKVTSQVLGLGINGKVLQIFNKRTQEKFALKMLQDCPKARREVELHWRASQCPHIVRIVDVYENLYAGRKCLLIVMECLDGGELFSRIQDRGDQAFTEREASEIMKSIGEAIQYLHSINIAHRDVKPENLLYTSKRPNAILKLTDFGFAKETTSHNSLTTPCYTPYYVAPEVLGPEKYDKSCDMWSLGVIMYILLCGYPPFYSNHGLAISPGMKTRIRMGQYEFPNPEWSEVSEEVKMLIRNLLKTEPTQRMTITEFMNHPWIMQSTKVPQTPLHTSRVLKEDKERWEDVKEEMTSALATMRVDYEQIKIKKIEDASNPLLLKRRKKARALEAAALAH
Maternal embryonic leucine zipper kinase (Homo sapiens), sequence (Q14680 whole entry, looked up): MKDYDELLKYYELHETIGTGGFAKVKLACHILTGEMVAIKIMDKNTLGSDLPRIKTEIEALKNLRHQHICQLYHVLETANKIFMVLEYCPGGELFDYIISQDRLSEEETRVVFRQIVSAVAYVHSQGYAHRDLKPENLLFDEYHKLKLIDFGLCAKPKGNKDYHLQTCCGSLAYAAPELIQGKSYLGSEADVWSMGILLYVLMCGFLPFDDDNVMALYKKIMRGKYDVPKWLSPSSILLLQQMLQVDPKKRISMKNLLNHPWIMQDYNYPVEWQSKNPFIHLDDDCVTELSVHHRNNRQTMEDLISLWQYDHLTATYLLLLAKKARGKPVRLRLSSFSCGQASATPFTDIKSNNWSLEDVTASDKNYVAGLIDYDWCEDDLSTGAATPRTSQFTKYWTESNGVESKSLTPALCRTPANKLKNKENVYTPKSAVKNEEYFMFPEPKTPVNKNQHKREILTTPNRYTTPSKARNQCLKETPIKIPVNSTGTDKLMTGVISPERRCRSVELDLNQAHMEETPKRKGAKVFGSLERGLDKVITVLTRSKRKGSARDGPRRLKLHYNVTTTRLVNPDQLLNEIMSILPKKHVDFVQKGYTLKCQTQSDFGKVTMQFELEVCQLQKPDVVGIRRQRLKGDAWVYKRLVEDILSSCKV
Glycogen synthase kinase-3 beta (Homo sapiens), sequence (P49841 whole entry, looked up): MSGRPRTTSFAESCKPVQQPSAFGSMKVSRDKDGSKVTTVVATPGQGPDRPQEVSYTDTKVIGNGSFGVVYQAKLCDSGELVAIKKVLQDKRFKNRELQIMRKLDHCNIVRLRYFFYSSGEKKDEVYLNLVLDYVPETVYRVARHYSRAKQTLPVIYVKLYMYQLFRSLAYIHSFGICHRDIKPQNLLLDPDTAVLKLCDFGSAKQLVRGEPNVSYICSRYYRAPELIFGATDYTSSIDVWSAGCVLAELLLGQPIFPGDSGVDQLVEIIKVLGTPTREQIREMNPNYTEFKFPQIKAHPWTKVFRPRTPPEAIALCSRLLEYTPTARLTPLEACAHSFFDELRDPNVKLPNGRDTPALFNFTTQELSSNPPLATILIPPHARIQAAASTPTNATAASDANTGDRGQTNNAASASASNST
Serine/threonine-protein kinase pim-1 (Homo sapiens), sequence (P11309 whole entry, looked up): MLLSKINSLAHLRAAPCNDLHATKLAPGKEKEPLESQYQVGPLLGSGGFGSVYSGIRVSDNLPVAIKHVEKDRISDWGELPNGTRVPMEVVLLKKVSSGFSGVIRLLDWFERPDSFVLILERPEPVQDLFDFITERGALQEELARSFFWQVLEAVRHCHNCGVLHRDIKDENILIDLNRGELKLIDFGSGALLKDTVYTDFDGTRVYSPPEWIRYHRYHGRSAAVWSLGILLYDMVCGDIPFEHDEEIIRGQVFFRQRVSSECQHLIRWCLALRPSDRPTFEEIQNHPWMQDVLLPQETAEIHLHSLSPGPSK
Insulin-like growth factor 1 receptor (Homo sapiens), sequence (P08069 31-736 limits assumed): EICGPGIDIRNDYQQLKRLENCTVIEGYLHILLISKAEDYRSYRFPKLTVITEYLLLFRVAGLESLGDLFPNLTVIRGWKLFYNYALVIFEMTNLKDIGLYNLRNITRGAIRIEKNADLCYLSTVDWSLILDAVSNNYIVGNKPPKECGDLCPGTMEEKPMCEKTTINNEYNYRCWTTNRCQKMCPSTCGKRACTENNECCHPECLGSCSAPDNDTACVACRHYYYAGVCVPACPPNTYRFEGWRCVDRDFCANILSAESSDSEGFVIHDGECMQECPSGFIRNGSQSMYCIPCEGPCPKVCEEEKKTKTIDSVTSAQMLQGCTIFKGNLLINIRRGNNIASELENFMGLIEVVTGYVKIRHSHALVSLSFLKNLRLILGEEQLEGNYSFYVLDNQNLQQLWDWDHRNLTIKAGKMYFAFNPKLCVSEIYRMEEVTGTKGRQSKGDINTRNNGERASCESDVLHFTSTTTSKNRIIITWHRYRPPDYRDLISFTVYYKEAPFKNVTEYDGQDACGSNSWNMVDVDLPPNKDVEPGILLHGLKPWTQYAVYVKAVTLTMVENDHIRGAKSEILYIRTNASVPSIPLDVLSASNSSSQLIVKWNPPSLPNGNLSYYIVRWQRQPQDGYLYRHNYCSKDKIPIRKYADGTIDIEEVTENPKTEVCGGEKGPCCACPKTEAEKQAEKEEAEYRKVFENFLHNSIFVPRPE
Insulin-like growth factor 1 receptor (Homo sapiens), sequence (P08069 741-1367 limits assumed): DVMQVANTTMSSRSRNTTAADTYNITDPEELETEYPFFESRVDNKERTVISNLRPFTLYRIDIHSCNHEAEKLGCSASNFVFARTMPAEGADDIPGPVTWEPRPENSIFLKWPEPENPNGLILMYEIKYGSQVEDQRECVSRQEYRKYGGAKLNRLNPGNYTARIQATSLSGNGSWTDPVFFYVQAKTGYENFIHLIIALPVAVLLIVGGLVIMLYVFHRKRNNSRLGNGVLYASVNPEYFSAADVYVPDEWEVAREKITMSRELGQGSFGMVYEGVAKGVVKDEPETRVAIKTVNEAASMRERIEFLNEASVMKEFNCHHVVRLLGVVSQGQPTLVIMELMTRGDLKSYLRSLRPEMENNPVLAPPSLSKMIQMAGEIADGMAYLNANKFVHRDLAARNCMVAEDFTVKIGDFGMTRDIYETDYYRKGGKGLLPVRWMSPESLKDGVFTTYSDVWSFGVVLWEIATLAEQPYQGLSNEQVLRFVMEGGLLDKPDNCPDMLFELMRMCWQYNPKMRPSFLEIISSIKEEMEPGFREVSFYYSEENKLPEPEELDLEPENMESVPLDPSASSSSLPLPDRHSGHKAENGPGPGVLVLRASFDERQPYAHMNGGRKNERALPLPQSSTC
Mitogen-activated protein kinase 9 (Homo sapiens), sequence (P45984 whole entry, looked up): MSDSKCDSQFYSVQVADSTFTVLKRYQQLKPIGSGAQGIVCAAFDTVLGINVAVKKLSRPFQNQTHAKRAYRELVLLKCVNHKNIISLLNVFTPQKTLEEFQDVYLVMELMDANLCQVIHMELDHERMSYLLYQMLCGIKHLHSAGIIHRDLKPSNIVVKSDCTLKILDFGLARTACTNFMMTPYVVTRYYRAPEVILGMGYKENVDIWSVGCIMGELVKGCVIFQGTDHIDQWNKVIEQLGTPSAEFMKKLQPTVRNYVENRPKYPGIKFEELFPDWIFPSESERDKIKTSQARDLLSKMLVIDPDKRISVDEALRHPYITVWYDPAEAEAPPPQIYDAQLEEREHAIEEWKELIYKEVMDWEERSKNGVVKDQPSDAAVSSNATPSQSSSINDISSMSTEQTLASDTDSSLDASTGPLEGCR

## CO[C@H]1CC[C@H](NC(=O)c2n[nH]cc2NC(=O)c2ccccc2)CC1
[1]
  Activity: 96%
[2]
  Activity: 31%
[3]
  Activity: 92%
[4]
  Activity: 46%
[5]
  Activity: 33%
[6]
  Activity: 14%
[7]
  EC50: 0.8 µM
[8]
  IC50: 0.038 µM
[9]
  Activity: 32%
[10]
  Activity: 19%
[11]
  IC50: 0.024 µM
[12]
  Activity: 51%
[13]
  Activity: 14%
[14]
  EC50: 1.3 µM
[15]
  Activity: 1%
[16]
  Activity: 6%
[17]
  Activity: 18%
[18]
  IC50: < 0.005 µM
[19]
  Activity: 24%
[20]
  Activity: 3%
[21]
  Activity: 54%

## COc1cccc(OC)c1C(=O)Nc1c[nH]nc1C(=O)NCc1ccccc1
[1]
  Activity: 79%
[2]
  Activity: 71%
[3]
  Activity: 13%
[22]
  Ratio IC50: > 10000
[23]
  Ratio IC50: 330
[24]
  Activity: 18%
[4]
  Activity: 92%
[5]
  Activity: 10%
[6]
  Activity: 47%
[7]
  EC50: 50 µM
[8]
  IC50: > 10 µM
[9]
  Activity: 96%
[10]
  Activity: 96%
[11]
  IC50: 0.001 µM
[12]
  Activity: 63%
[13]
  Activity: 93%
[14]
  EC50: 5.9 µM
[15]
  Activity: 38%
[16]
  Activity: 79%
[17]
  Activity: 92%
[18]
  IC50: 0.33 µM
[19]
  Activity: 80%
[20]
  Activity: 28%
[21]
  Activity: 76%

## COc1cccc(OC)c1C(=O)Nc1c[nH]nc1C(=O)N[C@H]1CC[C@H](OC)CC1
[1]
  Activity: 100%
[2]
  Activity: 77%
[3]
  Activity: 33%
[22]
  Ratio IC50: 95
[23]
  Ratio IC50: < 2.5
[4]
  Activity: 100%
[5]
  Activity: 0%
[6]
  Activity: 27%
[7]
  EC50: 31 µM
[8]
  IC50: 0.19 µM
[9]
  Activity: 100%
[10]
  Activity: 94%
[11]
  IC50: 0.002 µM
[12]
  Activity: 82%
[13]
  Activity: 100%
[14]
  EC50: 0.5 µM
[15]
  Activity: 9%
[16]
  Activity: 84%
[17]
  Activity: 51%
[18]
  IC50: < 0.005 µM
[19]
  Activity: 100%
[20]
  Activity: 63%
[21]
  Activity: 83%

## CO[C@H]1CC[C@H](NC(=O)c2n[nH]cc2NC(=O)c2ccc(-c3ccccc3)o2)CC1
[1]
  Activity: 15%
[2]
  Activity: 8%
[3]
  Activity: 90%
[22]
  Ratio IC50: 1.4
[4]
  Activity: 13%
[5]
  Activity: 0%
[6]
  Activity: 7%
[7]
  EC50: 0.1 µM
[8]
  IC50: 0.01 µM
[9]
  Activity: 13%
[10]
  Activity: 1%
[11]
  IC50: 0.007 µM
[12]
  Activity: 15%
[13]
  Activity: 4%
[14]
  EC50: 0.3 µM
[15]
  Activity: 1%
[16]
  Activity: 1%
[17]
  Activity: 2%
[18]
  IC50: < 0.005 µM
[19]
  Activity: 2%
[20]
  Activity: 1%
[21]
  Activity: 17%

Source: ChEMBL document CHEMBL3352013, “The design and synthesis of potent and selective inhibitors of Trypanosoma brucei glycogen synthase kinase 3 for the treatment of human african trypanosomiasis” (J Med Chem, 2014)
